Assay results as given in ChEMBL document CHEMBL3627669, “Wittig derivatization of sesquiterpenoid polygodial leads to cytostatic agents with activity against drug resistant cancer cells and capable of pyrrolylation of primary amines” (2015).
The source made the active and inactive calls. The calls are words filed in the database; no cut-off is given here.

How the values were obtained:
[1] = system: MCF7; experiment: Cytotoxicity against human MCF7 cells assessed as growth inhibition incubated for 72 hrs by MTT assay; format: functional; details: MCF7, 72 h
Method in brief: (§1)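 MTT assay. Stocks of 100 or 50 mM in DMSO. Cells seeded at line-dependent density, grown 24–72 h, then treated across […] for 72 h. Negative control 0.1% DMSO, positive control 1 μM phenylarsine oxide. GI50 is the concentration reducing viability 50% relative to control, averaged over experiments each run in sextuplicate.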

[2] = system: A549; experiment: Cytotoxicity against human A549 cells assessed as growth inhibition incubated for 72 hrs by MTT assay; format: functional; details: A549, 72 h; method in brief: as §1
[3] = system: SK-MEL-28; experiment: Cytotoxicity against human SK-MEL-28 cells assessed as growth inhibition incubated for 72 hrs by MTT assay; format: functional; details: SK-MEL-28, 72 h; method in brief: as §1
[4] = Cytotoxicity against human U373 cells assessed as growth inhibition incubated for 72 hrs by MTT assay; format: functional, U-373MG ATCC; details: U373 MG; method in brief: as §1
[5] = Cytotoxicity against human Hs683 cells assessed as growth inhibition incubated for 72 hrs by MTT assay; format: functional; details: Hs 683, 72 h; method in brief: as §1
[6] = system: U-373MG ATCC; experiment: Cytotostatic activity on human U373 cells assessed as change in cell morphology at 100 uM after 72 hrs by videomicroscopic analysis; format: functional, cell-based
[7] = biological target: Transient receptor potential cation channel subfamily V member 1 (Rattus norvegicus) (UniProt O35433); experiment: Displacement of [3H]-RTX from vanilloid site of TRPV1 receptor in rat spinal cord at 10 uM incubated for 60 mins by scintillation counting analysis
Method in brief: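 Rat spinal cord homogenized in buffer A (pH 7.4, HEPES/sucrose salts). Membranes collected from a 35,000g spin. Binding run with 0.5 mg/mL membranes, 0.25 mg/mL BSA, 2 nM [3H]-RTX, and compound at 10 μM, for 60 min at 37 °C. Nonspecific binding defined with 100 μM unlabeled RTX. Reaction stopped on ice with α1-acid glycoprotein, then centrifuged and the pellet counted by scintillation. Result is % specific binding, mean ± SEM of 3 experiments.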

[8] = system: U-373MG ATCC; experiment: Cytotoxicity against human U373 cells assessed as necrotic and late apoptotic cells at 100 uM after 72 hrs by Trypan blue assay; format: functional, cell-based
Method in brief: (§2)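 U373 cells treated 72 h, stained with trypan blue and imaged. Cells were then fixed with ice-cold methanol and restained as an internal positive control. Single experiment in triplicate.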

[9] = biological target: Transient receptor potential cation channel subfamily V member 1 (Homo sapiens) (UniProt Q8NER1); experiment: Activity at TRPV1 in human MDA-MB--231 cells assessed as transient and synchronous increase in cytosolic Ca2+ level at 80 uM by FURA2-based fluorescence imaging analysis; format: cell-based
[10] = biological target: Transient receptor potential cation channel subfamily V member 1 (Homo sapiens) (UniProt Q8NER1); experiment: Activity at TRPV1 in human MDA-MB--231 cells assessed as transient and synchronous increase in cytosolic Ca2+ level at 80 uM in presence of TRPV1 blocker capsazepine by FURA2-based fluorescence imaging analysis; format: cell-based
[11] = system: U-373MG ATCC; experiment: Cytotoxicity against human U373 cells assessed as necrotic and late apoptotic cells at 35 uM after 72 hrs by Trypan blue assay; format: functional, cell-based; method in brief: as §2
[12] = system: U-373MG ATCC; experiment: Cytotostatic activity on human U373 cells assessed as change in cell morphology at 35 uM after 72 hrs by videomicroscopic analysis; format: functional, cell-based
[13] = system: Glioma cell; experiment: Cytotoxicity against cdkn2a-deficient EGFRvIII amplified mouse neurosphere glioma cells using bis-AAF-R110 as substrate at 10 uM preincubated for 24 hrs followed by substrate addition measured after 2 hrs by fluorescence analysis; format: functional, cell-based
Method in brief: (§3)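 Primary glioma neurosphere cultures were plated at 0.015×10^6 cells/well (5 replicates) in phenol red-free DMEM-F12. Cells were mixed with bis-AAF-R110 and incubated 2 h at 37 °C, with fluorescence read at 485/520 nm. Signal was blank-subtracted and expressed as fold change over vehicle (mean ± SD, two independent experiments).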

[14] = system: Glioma cell; experiment: Cytotoxicity against cdkn2a/TRPV1 doubly deficient PDGFB amplified mouse neurosphere glioma cells using bis-AAF-R110 as substrate at 10 uM preincubated for 24 hrs followed by substrate addition measured after 2 hrs by fluorescence analysis; format: functional, cell-based; method in brief: as §3
[15] = system: Glioma cell; experiment: Cytotoxicity against cdkn2a-deficient mouse neurosphere glioma cells at 10 uM after 24 hrs; format: functional, cell-based; method in brief: as §3
[16] = Cytotoxicity against human MES-SA cells assessed as growth inhibition incubated for 48 hrs by MTT assay; format: functional
Method in brief: (§4)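 MTT assay on MES-SA and MES-SA/Dx5 uterine sarcoma cells in RPMI-1640 with 10% FBS. Dx5 cells were selected by stepwise doxorubicin exposure from 100 to 500 nM and maintained in 500 nM doxorubicin. Cells treated 48 h. GI50 is the concentration reducing viability 50% relative to DMSO control, from two independent experiments with 4 replicates each.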

[17] = system: SCC-4; experiment: Cytotoxicity against docetaxel-resistant human SCC4 cells assessed as growth inhibition; format: functional, cell-based
[18] = system: U-373MG ATCC; experiment: Cytotostatic activity on human U373 cells assessed as change in cell morphology at 25 uM after 72 hrs by videomicroscopic analysis; format: functional, cell-based
[19] = system: PC-3; experiment: Cytotoxicity against docetaxel-resistant human PC3 cells assessed as growth inhibition; format: functional, cell-based
[20] = system: Glioma cell; experiment: Cytotoxicity against cdkn2a/TRPV1 doubly deficient PDGFB amplified mouse neurosphere glioma cells using bis-AAF-R110 as substrate at 20 uM preincubated for 24 hrs followed by substrate addition measured after 2 hrs by fluorescence analysis; format: functional, cell-based
Method in brief: (§5)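 GBM neurosphere primary cultures carrying cdkn2a deletion with PDGFB or EGFRvIII amplification. Plated at 0.015×10^6 cells/well, 5 replicates per condition, in DMEM-F12 without phenol red. Cell suspension then mixed with bis-AAF-R110 substrate for 2 h at 37 °C and fluorescence read at 485/520 nm. After blank subtraction, signals were normalized to vehicle (=1) to give fold relative cytotoxicity. Mean ± SD of two independent experiments.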

[21] = system: Glioma cell; experiment: Cytotoxicity against cdkn2a-deficient mouse neurosphere glioma cells at 20 uM after 24 hrs; format: functional, cell-based
[22] = system: SCC-25; experiment: Cytotoxicity against cisplatin-resistant human SCC25 cells assessed as growth inhibition; format: functional, cell-based
[23] = Cytotoxicity against human MES-SA/Dx5 cells assessed as growth inhibition incubated for 48 hrs by MTT assay; format: functional; details: MES-SA/Dx5, 48 h; method in brief: as §4
[24] = system: Glioma cell; experiment: Cytotoxicity against cdkn2a-deficient EGFRvIII amplified mouse neurosphere glioma cells using bis-AAF-R110 as substrate at 20 uM preincubated for 24 hrs followed by substrate addition measured after 2 hrs by fluorescence analysis; format: functional, cell-based; method in brief: as §5
[25] = biological target: Transient receptor potential cation channel subfamily V member 1 (Homo sapiens) (UniProt Q8NER1); experiment: Activity at TRPV1 in human MDA-MB--231 cells assessed as sustained and asynchronous increase in cytosolic Ca2+ level at 20 uM by FURA2-based fluorescence imaging analysis; format: cell-based

Sequence of Transient receptor potential cation channel subfamily V member 1 (Homo sapiens) (Q8NER1 whole entry): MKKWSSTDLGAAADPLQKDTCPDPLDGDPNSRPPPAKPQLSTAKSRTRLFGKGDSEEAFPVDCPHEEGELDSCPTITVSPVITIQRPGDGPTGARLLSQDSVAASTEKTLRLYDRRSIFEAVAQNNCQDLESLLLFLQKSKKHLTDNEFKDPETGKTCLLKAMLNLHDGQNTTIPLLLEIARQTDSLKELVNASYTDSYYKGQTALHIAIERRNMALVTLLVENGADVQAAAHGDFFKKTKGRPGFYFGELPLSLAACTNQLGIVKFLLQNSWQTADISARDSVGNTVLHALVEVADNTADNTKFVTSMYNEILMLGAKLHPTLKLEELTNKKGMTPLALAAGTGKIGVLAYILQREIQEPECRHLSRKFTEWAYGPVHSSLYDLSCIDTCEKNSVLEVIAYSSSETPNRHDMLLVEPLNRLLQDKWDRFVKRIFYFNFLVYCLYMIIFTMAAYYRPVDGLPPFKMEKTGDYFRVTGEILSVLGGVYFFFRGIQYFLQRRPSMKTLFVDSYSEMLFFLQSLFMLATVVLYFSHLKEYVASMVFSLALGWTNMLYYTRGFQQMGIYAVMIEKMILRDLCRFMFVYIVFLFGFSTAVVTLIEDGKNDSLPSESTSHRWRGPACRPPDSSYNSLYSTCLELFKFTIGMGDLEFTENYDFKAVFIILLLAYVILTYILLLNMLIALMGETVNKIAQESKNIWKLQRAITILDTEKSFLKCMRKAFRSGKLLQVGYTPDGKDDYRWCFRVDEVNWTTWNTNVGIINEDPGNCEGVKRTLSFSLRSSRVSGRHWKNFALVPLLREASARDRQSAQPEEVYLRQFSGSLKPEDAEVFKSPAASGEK
Sequence of Transient receptor potential cation channel subfamily V member 1 (Rattus norvegicus) (O35433 whole entry): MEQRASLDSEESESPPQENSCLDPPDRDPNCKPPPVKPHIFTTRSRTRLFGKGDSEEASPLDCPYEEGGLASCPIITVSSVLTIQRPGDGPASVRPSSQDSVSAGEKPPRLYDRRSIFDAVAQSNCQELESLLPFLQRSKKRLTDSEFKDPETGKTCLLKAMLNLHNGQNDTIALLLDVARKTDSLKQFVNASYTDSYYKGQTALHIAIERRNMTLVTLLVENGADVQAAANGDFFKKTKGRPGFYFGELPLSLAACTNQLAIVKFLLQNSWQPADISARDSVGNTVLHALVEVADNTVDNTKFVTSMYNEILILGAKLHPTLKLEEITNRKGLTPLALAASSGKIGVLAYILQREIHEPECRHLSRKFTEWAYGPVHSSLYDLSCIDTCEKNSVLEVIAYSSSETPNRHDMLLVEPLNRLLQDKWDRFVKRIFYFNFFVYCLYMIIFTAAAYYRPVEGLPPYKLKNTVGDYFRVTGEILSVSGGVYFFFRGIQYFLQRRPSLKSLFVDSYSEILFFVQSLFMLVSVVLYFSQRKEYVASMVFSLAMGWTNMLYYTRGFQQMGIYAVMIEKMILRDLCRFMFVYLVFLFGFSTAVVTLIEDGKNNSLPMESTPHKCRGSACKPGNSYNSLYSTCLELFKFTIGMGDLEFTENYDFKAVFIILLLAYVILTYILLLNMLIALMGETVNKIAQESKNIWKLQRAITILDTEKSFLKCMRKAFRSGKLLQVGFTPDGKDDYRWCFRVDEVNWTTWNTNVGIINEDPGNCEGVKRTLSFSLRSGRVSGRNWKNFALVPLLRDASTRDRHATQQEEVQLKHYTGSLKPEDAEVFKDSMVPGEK

| SMILES | GI50 [1] [µM] | GI50 [2] [µM] | GI50 [3] [µM] | GI50 [4] [µM] | GI50 [5] [µM] | other results |
| --- | --- | --- | --- | --- | --- | --- |
| CC(=O)/C=C/C1=CC[C@H]2C(C)(C)CCC[C@]2(C)[C@H]1C=O | 20 | 24 | 28 | 25 | 22 |  |
| COC(=O)/C=C/C=C/C1=CC[C@H]2C(C)(C)CCC[C@]2(C)[C@H]1C=O | 31 | 29 | 25 | 27 | 12 |  |
| CC1(C)CCC[C@]2(C)[C@@H](C=O)C(C=O)=CC[C@@H]12 [POLYGODIAL] | 75 | 90 | 65 | > 100 | 95 | Activity [6]: inactive; inhibition [7]: 76%; Activity [8]: Active; Activity [9]: Active; Activity [10]: inactive |
| CCOC(=O)/C(C)=C/C1=CC[C@H]2C(C)(C)CCC[C@]2(C)[C@H]1C=O | 27 | 26 | 37 | 37 | 28 |  |
| C#CCCCOC(=O)/C=C/C1=CC[C@H]2C(C)(C)CCC[C@]2(C)[C@H]1C=O | 30 | 30 | 36 | 35 | 33 | Activity [11]: inactive; Activity [12]: Active |
| CC(C)(C)OC(=O)/C=C/C1=CC[C@H]2C(C)(C)CCC[C@]2(C)[C@H]1C=O | 32 | 29 | 41 | 40 | 29 |  |
| CC1(C)CCC[C@]2(C)[C@@H](C=O)C(/C=C/C#N)=CC[C@@H]12 | 31 | 27 | 42 | 36 | 28 |  |
| C=C(C)[C@@H]1CCC(C)=C[C@H]1c1c(O)cc(CCCCC)cc1O |  |  |  |  |  | growth inhibition (GI) [13]: Active; growth inhibition (GI) [14]: inactive; growth inhibition (GI) [15]: Active |
| COC(=O)/C=C/C1=CC[C@H]2C(C)(C)CCC[C@]2(C)[C@H]1C=O | 7 | 21 | 27 | 22 | 24 | GI50 [16]: 40 µM; growth inhibition (GI) [17]: Active; Activity [18]: Active; Activity [7]: inactive; growth inhibition (GI) [19]: Active; growth inhibition (GI) [20]: Active; growth inhibition (GI) [21]: Active; growth inhibition (GI) [22]: Active; GI50 [23]: 45 µM; growth inhibition (GI) [24]: Active; Activity [25]: Active |
| CC1(C)CCC[C@]2(C)[C@@H](C=O)C(/C=C/C(=O)OCc3ccccc3)=CC[C@@H]12 | 27 | 28 | 39 | 39 | 31 |  |
| CC[C@]1(O)C[C@@H]2CN(CCc3c([nH]c4ccccc34)[C@@](C(=O)OC)(c3cc4c(cc3OC)N(C)[C@H]3[C@@](O)(C(=O)OC)[C@H](OC(C)=O)[C@]5(CC)C=CCN6CC[C@]43[C@@H]65)C2)C1 [VINBLASTINE] |  |  |  |  |  | GI50 [16]: 0.006 µM; GI50 [23]: 5 µM |
| CCOC(=O)/C=C/C1=CC[C@H]2C(C)(C)CCC[C@]2(C)[C@H]1C=O | 30 | 25 | 29 | 37 | 29 |  |
| CC(=O)O[C@H]1C(=O)[C@@]2(C)[C@H]([C@H](OC(=O)c3ccccc3)[C@]3(O)C[C@H](OC(=O)[C@H](O)[C@@H](NC(=O)c4ccccc4)c4ccccc4)C(C)=C1C3(C)C)[C@]1(OC(C)=O)CO[C@@H]1C[C@@H]2O [PACLITAXEL] |  |  |  |  |  | GI50 [16]: 0.007 µM; GI50 [23]: 10 µM |
